Experimental data published in ChEMBL document CHEMBL1122792, “Synthesis and biological evaluation of radiolabeled beta-ruthenocenylalanine” (J Med Chem, 1984).

Key:
[1] = test system: Mus musculus; test: Distribution of Radioactivity in kidneys of CD-1 Mice by intravenous administration of compound after 5 minutes expressed as dose/gram; assay type: ADME, organism-based, Kidney; details: in vivo
Method in brief: (§1)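 Female CD-1 mice, 7 1/2 weeks old (25-29 g), fed and watered ad libitum. Agent given in physiological saline, pH adjusted to 7.4 and filtered, by lateral tail vein injection under ether anesthesia. Tissues collected at 5 min, 1 h, 4 h and 1 day. Injectate samples counted as standard; results as mean % injected dose/g with range.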

[2] = test system: Mus musculus; test: Distribution of Radioactivity in liver of CD-1 Mice by intravenous administration of compound after 1 day expressed as dose/gram; assay type: ADME, organism-based; details: in vivo, 24 h; method in brief: as §1
[3] = test system: Mus musculus; test: Distribution of Radioactivity in liver of CD-1 Mice by intravenous administration of compound after 1 hr expressed as dose/gram; assay type: ADME, organism-based; details: in vivo; method in brief: as §1
[4] = test system: Mus musculus; test: Distribution of Radioactivity in liver of CD-1 Mice by intravenous administration of compound after 4 hour expressed as dose/gram; assay type: ADME, organism-based; details: in vivo; method in brief: as §1
[5] = test system: Mus musculus; test: Distribution of Radioactivity in lungs of CD-1 Mice by intravenous administration of compound after 1 hr expressed as dose/gram; assay type: ADME, organism-based, Lung; details: in vivo; method in brief: as §1
[6] = test system: Mus musculus; test: Distribution of Radioactivity in lungs of CD-1 Mice by intravenous administration of compound after 4 hour expressed as dose/gram; assay type: ADME, organism-based, Lung; details: in vivo; method in brief: as §1
[7] = test system: Mus musculus; test: Distribution of Radioactivity in pancreas of CD-1 Mice by intravenous administration of compound after 1 day expressed as dose/gram; assay type: ADME, organism-based; details: in vivo, 24 h; method in brief: as §1
[8] = test system: Mus musculus; test: Distribution of Radioactivity in pancreas of CD-1 Mice by intravenous administration of compound after 1 hr expressed as dose/gram; assay type: ADME, organism-based; details: in vivo; method in brief: as §1
[9] = test system: Mus musculus; test: Distribution of Radioactivity in small intestine of CD-1 Mice by intravenous administration of compound after 4 hr expressed as dose/gram; assay type: ADME, organism-based; details: in vivo
Method in brief: (§2)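 Female CD-1 mice, 7 1/2 weeks old (25-29 g), fed and watered ad libitum. Radiotracer in physiological saline, pH 7.4, filtered, injected via lateral tail vein under ether anesthesia. Tissues taken at 5 min, 1 h, 4 h or 1 day. Percent injected dose per gram calculated against assayed samples of the injected solution; mean with range reported.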

[10] = test system: Mus musculus; test: Distribution of Radioactivity in stomach of CD-1 Mice by intravenous administration of compound after 4 hr expressed as dose/gram; assay type: ADME, organism-based; details: in vivo; method in brief: as §2
[11] = test system: Mus musculus; test: Distribution of Radioactivity in stomach of CD-1 Mice by intravenous administration of compound after 5 minutes expressed as dose/gram; assay type: ADME, organism-based; details: in vivo; method in brief: as §2
[12] = test system: Mus musculus; test: Distribution of Radioactivity in thymus of CD-1 Mice by intravenous administration of compound after 1 day expressed as dose/gram; assay type: ADME, organism-based; details: in vivo, 24 h; method in brief: as §2
[13] = test system: Mus musculus; test: Distribution of Radioactivity in thymus of CD-1 Mice by intravenous administration of compound after 4 hr expressed as dose/gram; assay type: ADME, organism-based; details: in vivo; method in brief: as §2
[14] = test system: Mus musculus; test: Distribution of Radioactivity in thymus of CD-1 Mice by intravenous administration of compound after 5 minutes expressed as dose/gram; assay type: ADME, organism-based; details: in vivo; method in brief: as §2
[15] = test system: Mus musculus; test: Distribution of Radioactivity in spleen of CD-1 Mice by intravenous administration of compound after 1 day expressed as dose/gram; assay type: ADME, organism-based; details: in vivo, 24 h; method in brief: as §2
[16] = test system: Mus musculus; test: Distribution of Radioactivity in spleen of CD-1 Mice by intravenous administration of compound after 1 hr expressed as dose/gram; assay type: ADME, organism-based; details: in vivo; method in brief: as §2
[17] = test system: Mus musculus; test: Distribution of Radioactivity in spleen of CD-1 Mice by intravenous administration of compound after 4 hr expressed as dose/gram; assay type: ADME, organism-based; details: in vivo; method in brief: as §2
[18] = test system: Mus musculus; test: Distribution of Radioactivity in spleen of CD-1 Mice by intravenous administration of compound after 5 minutes expressed as dose/gram; assay type: ADME, organism-based; details: in vivo; method in brief: as §2
[19] = test system: Mus musculus; test: Distribution of Radioactivity in adrenals of CD-1 Mice by intravenous administration of compound after 1 hr expressed as dose/gram; assay type: ADME, organism-based, Adrenal gland; details: in vivo; method in brief: as §1
[20] = test system: Mus musculus; test: Distribution of Radioactivity in adrenals of CD-1 Mice by intravenous administration of compound after 4 hr expressed as dose/gram; assay type: ADME, organism-based, Adrenal gland; details: in vivo; method in brief: as §1
[21] = test system: Mus musculus; test: Distribution of Radioactivity in blood of CD-1 Mice by intravenous administration of compound after 1 hr expressed as dose/gram; assay type: ADME, organism-based; details: in vivo; method in brief: as §1
[22] = test system: Mus musculus; test: Distribution of Radioactivity in blood of CD-1 Mice by intravenous administration of compound after 4 hour expressed as dose/gram; assay type: ADME, organism-based; details: in vivo; method in brief: as §1
[23] = test system: Rattus norvegicus; test: Distribution of Radioactivity in small intestine of Fisher 344 Rats by intravenous administration of compound after 1 hour expressed as dose/gram; assay type: ADME, organism-based; details: in vivo
Method in brief: (§3)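 Female Fischer 344 rats, 10-12 weeks old (170-200 g), food and water ad libitum; four rats per time point. About 6.3 μCi given in 0.05 mL saline (pH 7.4, filtered) by lateral tail vein under ether anesthesia. Tissues sampled at 5 min, 1 h, 4 h or 1 day. %ID/g computed from injectate standards; mean and range given.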

[24] = test system: Rattus norvegicus; test: Distribution of Radioactivity in small intestine of Fisher 344 Rats by intravenous administration of compound after 5 minutes expressed as dose/gram; assay type: ADME, organism-based; details: in vivo; method in brief: as §3
[25] = test system: Rattus norvegicus; test: Distribution of Radioactivity in spleen of Fisher 344 Rats by intravenous administration of compound after 1 hour expressed as dose/gram; assay type: ADME, organism-based; details: in vivo; method in brief: as §3
[26] = test system: Rattus norvegicus; test: Distribution of Radioactivity in stomach of Fisher 344 Rats by intravenous administration of compound after 1 hour expressed as dose/gram; assay type: ADME, organism-based; details: in vivo; method in brief: as §3
[27] = test system: Rattus norvegicus; test: Distribution of Radioactivity in stomach of Fisher 344 Rats by intravenous administration of compound after 5 minutes expressed as dose/gram; assay type: ADME, organism-based; details: in vivo; method in brief: as §3
[28] = test system: Rattus norvegicus; test: Distribution of Radioactivity in thymus of Fisher 344 Rats by intravenous administration of compound after 1 hour expressed as dose/gram; assay type: ADME, organism-based; details: in vivo; method in brief: as §3
[29] = test system: Rattus norvegicus; test: Distribution of Radioactivity in thymus of Fisher 344 Rats by intravenous administration of compound after 1 day expressed as dose/gram; assay type: ADME, organism-based; details: in vivo, 24 h; method in brief: as §3
[30] = test system: Rattus norvegicus; test: Distribution of Radioactivity in thymus of Fisher 344 Rats by intravenous administration of compound after 5 minutes expressed as dose/gram; assay type: ADME, organism-based; details: in vivo; method in brief: as §3
[31] = test system: Rattus norvegicus; test: Distribution of Radioactivity in lungs of Fisher 344 Rats by intravenous administration of compound after 4 hour expressed as dose/gram; assay type: ADME, organism-based, Lung; details: in vivo
Method in brief: (§4)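 Female Fischer 344 rats, 10-12 weeks old (170-200 g), fed and watered ad libitum; four rats per time point. Each received ~6.3 μCi in 0.05 mL saline (pH 7.4, filtered), given by lateral tail vein under ether anesthesia. Tissues taken at 5 min, 1 h, 4 h and 1 day. Injectate standards used; values as mean % injected dose/g with range.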

[32] = test system: Rattus norvegicus; test: Distribution of Radioactivity in pancreas of Fisher 344 Rats by intravenous administration of compound after 1 day expressed as dose/gram; assay type: ADME, organism-based; details: in vivo, 24 h; method in brief: as §4
[33] = test system: Rattus norvegicus; test: Distribution of Radioactivity in adrenals of Fisher 344 Rats by intravenous administration of compound after 5 minutes expressed as dose/gram; assay type: ADME, organism-based, Adrenal gland; details: in vivo; method in brief: as §4
[34] = test system: Rattus norvegicus; test: Distribution of Radioactivity in blood of Fisher 344 Rats by intravenous administration of compound after 1 hour expressed as dose/gram; assay type: ADME, organism-based; details: in vivo; method in brief: as §4
[35] = test system: Rattus norvegicus; test: Distribution of Radioactivity in kidneys of Fisher 344 Rats by intravenous administration of compound after 1 day expressed as dose/gram; assay type: ADME, organism-based, Kidney; details: in vivo, 24 h; method in brief: as §4
[36] = test system: Rattus norvegicus; test: Distribution of Radioactivity in kidneys of Fisher 344 Rats by intravenous administration of compound after 4 hour expressed as dose/gram; assay type: ADME, organism-based, Kidney; details: in vivo; method in brief: as §4
[37] = test system: Rattus norvegicus; test: Distribution of Radioactivity in kidneys of Fisher 344 Rats by intravenous administration of compound after 5 minutes expressed as dose/gram; assay type: ADME, organism-based, Kidney; details: in vivo; method in brief: as §4
[38] = test system: Rattus norvegicus; test: Distribution of Radioactivity in liver of Fisher 344 Rats by intravenous administration of compound after 4 hour expressed as dose/gram; assay type: ADME, organism-based; details: in vivo; method in brief: as §4

beta-[103,106Ru]Ruthenocenylalanine
Injected [1]: 15.745% | Injected [2]: 0.508% | Injected [3]: 1.784% | Injected [4]: 1.01% | Injected [5]: 1.015% | Injected [6]: 0.47% | Injected [7]: 0.067% | Injected [8]: 0.247% | Injected [9]: 0.367% | Injected [10]: 0.166% | Injected [11]: 0.987% | Injected [12]: 0.138% | Injected [13]: 0.195% | Injected [14]: 2.579% | Injected [15]: 0.189% | Injected [16]: 0.384% | Injected [17]: 0.206% | Injected [18]: 1.348% | Injected [19]: 1.054% | Injected [20]: 0.786% | Injected [21]: 1.039% | Injected [22]: 0.22% | Injected [23]: 1.421% | Injected [24]: 0.62% | Injected [25]: 0.14% | Injected [26]: 0.081% | Injected [27]: 0.243% | Injected [28]: 0.13% | Injected [29]: 0.024% | Injected [30]: 0.335% | Injected [31]: 0.124% | Injected [32]: 0.035% | Injected [33]: 0.275% | Injected [34]: 0.698% | Injected [35]: 1.128% | Injected [36]: 1.148% | Injected [37]: 5.44% | Injected [38]: 0.278%
